Experimental data of several laboratories.
Target: Mitogen-activated protein kinase kinase kinase 6 (MAP3K6, Homo sapiens, UniProt O95382)
Sequence (O95382 1-1288, as in one of the studies): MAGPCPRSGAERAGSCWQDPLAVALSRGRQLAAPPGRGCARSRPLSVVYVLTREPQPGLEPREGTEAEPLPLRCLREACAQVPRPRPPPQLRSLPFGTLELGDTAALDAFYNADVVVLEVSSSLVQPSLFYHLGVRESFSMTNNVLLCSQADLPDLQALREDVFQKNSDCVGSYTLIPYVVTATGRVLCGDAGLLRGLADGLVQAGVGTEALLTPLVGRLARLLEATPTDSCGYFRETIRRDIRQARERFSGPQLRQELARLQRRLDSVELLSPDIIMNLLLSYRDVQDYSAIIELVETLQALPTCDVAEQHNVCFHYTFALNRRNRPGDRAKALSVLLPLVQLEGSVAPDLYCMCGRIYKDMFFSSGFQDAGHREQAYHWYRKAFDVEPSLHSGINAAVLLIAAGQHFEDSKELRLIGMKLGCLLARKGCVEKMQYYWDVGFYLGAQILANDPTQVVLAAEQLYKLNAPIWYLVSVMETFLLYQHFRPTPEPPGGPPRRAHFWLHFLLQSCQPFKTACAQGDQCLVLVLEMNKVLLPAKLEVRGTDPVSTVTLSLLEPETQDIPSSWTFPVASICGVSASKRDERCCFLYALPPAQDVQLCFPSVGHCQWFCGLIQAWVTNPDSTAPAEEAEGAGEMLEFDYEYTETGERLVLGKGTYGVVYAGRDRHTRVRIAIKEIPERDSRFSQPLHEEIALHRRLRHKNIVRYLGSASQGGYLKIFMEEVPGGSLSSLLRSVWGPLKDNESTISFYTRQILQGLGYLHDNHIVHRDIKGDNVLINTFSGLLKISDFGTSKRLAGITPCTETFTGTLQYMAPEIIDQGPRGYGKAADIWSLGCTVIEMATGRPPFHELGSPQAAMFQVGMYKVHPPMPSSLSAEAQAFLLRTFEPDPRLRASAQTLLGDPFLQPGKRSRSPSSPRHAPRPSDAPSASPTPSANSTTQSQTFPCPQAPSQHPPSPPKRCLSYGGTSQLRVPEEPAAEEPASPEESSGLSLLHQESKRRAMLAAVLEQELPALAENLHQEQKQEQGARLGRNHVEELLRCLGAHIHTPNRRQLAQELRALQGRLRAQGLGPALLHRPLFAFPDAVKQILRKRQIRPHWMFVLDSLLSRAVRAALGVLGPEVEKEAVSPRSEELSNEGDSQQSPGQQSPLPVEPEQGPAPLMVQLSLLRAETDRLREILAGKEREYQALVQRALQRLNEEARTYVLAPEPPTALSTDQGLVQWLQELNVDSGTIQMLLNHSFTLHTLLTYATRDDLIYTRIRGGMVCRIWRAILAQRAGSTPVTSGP

Structure (SMILES) | read-out | technique | concentration | remaining binding [%]
N[C@H]1CCN(c2nccc(-c3cnn4ncccc34)n2)C1 | binding |  | 1 µM | 82
CNC(=O)[C@@H]1CC[C@@H](n2c(-c3ccc4cnccc4c3)nc3ccc(C(=O)NCc4cccc(C(N)=O)c4)cc32)C1 | binding | competition with immobilised ligand | 1 µM | 100
CN([C@@H]1CCc2c(CC(=O)O)c3cc(S(C)(=O)=O)ccc3n2C1)S(=O)(=O)c1ccc(F)cc1 | cell-free assay | competition with immobilised ligand | 1 µM | 89
c1cnn2ncc(-c3ccnc(N4CCC45COC5)n3)c2c1 | binding |  | 1 µM | 61
CN([C@@H]1CCc2c(CC(=O)O)c3ccccc3n2C1)S(=O)(=O)c1ccc(F)cc1 | cell-free assay | competition with immobilised ligand | 1 µM | 80
FC(F)(F)Oc1cccc(-c2cnc3ccc(-c4ccncc4)nn23)c1 | cell-free assay | competition with immobilised ligand | 5 µM | 96
CNCc1ccccc1-c1csc([C@H](C)Nc2nc(C)nc3cc(OC)c(OC)cc23)c1 | cell-free assay | competition with immobilised ligand | 1 µM | 100
Cc1cnc(Nc2ccc(C(=O)N3CCC(N4CCCC4)CC3)cc2)nc1-c1cc2ccccc2s1 | binding | competition with immobilised ligand | 1 µM | 100
CSc1cccnc1N1CCN(Cc2nc3ccccc3[nH]2)CC1 | cell-free assay | competition with immobilised ligand | 1 µM | 92
O=C(NCCCN1CCOCC1)c1ccc(Nc2nccc(-c3cc4ccccc4s3)n2)cc1 | binding | competition with immobilised ligand | 1 µM | 98
N#CC1(c2ccccn2)CCN(Cc2cc(C(=O)N3CCCC3)c(=O)n3ccccc23)CC1 | cell-free assay | competition with immobilised ligand | 1 µM | 100
Cc1cnn2ncc(-c3ccnc(N(C)C)n3)c2c1 | binding |  | 1 µM | 81
CO[C@@H](C)c1c(Nc2ccc([C@@H](N(C)C(=O)C3CCS(=O)(=O)CC3)C(F)(F)F)cc2)cnc2cc(Cl)nn12 | cell-free assay | competition with immobilised ligand | 1 µM | 100
O=C(NCC1CCOCC1)c1n[nH]cc1NC(=O)c1c(F)cccc1F | binding | competition with immobilised ligand | 1 µM | 77
CN(CCCC(F)(F)F)c1nccc(-c2cnn3ncccc23)n1 | binding |  | 1 µM | 100
O=C(c1ccc(Nc2ncc(Cl)c(-c3cc4ccccc4s3)n2)cc1)N1CCC(N2CCCC2)CC1 | binding | competition with immobilised ligand | 1 µM | 80
CN(c1nccc(-c2cnn3ncccc23)n1)C1CC1 | binding |  | 1 µM | 100
Nc1ncc2c(n1)-c1c([nH]c3ccc(C#CC4CC4)cc13)CCCC2 | binding | competition with immobilised ligand | 1 µM | 98
F[C@@H]1CCN(c2nccc(-c3cnn4ncccc34)n2)C1 | binding |  | 1 µM | 76
COc1cnc(Nc2cccc(S(N)(=O)=O)c2)nc1N1CCN(c2ccccc2)CC1 | binding | competition with immobilised ligand | 1 µM | 93
CCOCCn1cc(C(=O)Nc2ccc(-n3nc(-c4cccnc4)cc3C(F)(F)F)cn2)ccc1=O | cell-free assay | competition with immobilised ligand | 1 µM | 86
C[C@@H]1CCN(c2nccc(-c3cnn4ncccc34)n2)C1 | binding |  | 1 µM | 55
